These results are taken from ChEMBL document CHEMBL1938284, “Synthesis and biological activity of novel organoselenium derivatives targeting multiple kinases and capable of inhibiting cancer progression to metastases” (Eur J Med Chem, 2012).

pIC50: −log10 of the molar value.

The assay can be described thus: Antiproliferative activity against human MDA231 cells after 72 hrs by MTT assay. As to conditions: MDA-MB-231, 72 h. The assay is classed as functional, cell-based. The essentials:
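MTT read-out on MDA-231 cells. 1×10^3 exponentially growing cells seeded and incubated 24, 48 and 72 h. Medium replaced with 1 mg/mL MTT for 3–4 h at 37 °C.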
`O=c1c2ccccc2[se]n1[C@@H]1O[C@H](CO)[C@H](O)[C@H](O)[C@H]1O` gave a pIC50 of under 4.00. For `CC(=O)OC[C@H]1O[C@@H](n2[se]c3ccccc3c2=O)[C@H](OC(C)=O)[C@@H](OC(C)=O)[C@@H]1O[C@@H]1O[C@H](COC(C)=O)[C@@H](OC(C)=O)[C@H](OC(C)=O)[C@H]1OC(C)=O` the value was 4.70; for `CC(=O)OC[C@H]1O[C@@H](OCCn2[se]c3ccccc3c2=O)[C@H](OC(C)=O)[C@@H](OC(C)=O)[C@@H]1OC(C)=O`, 4.46. Consider `O=c1c2ccccc2[se]n1[C@@H]1O[C@H](CO)[C@@H](O[C@@H]2O[C@H](CO)[C@@H](O)[C@H](O)[C@H]2O)[C@H](O)[C@H]1O`, for which the pIC50 is under 4.00.

As for `O=c1c2ccccc2[se]n1[C@@H]1O[C@H](CO)[C@@H](O[C@@H]2O[C@H](CO)[C@H](O)[C@H](O)[C@H]2O)[C@H](O)[C@H]1O`, the pIC50 is under 4.00.

`O=c1c2ccccc2[se]n1CCO[C@@H]1O[C@H](CO)[C@@H](O)[C@H](O)[C@H]1O` had a pIC50 of under 4.00. Compound `CC(=O)OC[C@H]1O[C@@H](n2[se]c3ccccc3c2=O)[C@H](OC(C)=O)[C@@H](OC(C)=O)[C@H]1OC(C)=O` showed a pIC50 of 4.68.
